# Measurements published in ChEMBL document CHEMBL3994590, “In vitro activity and mode of action of distamycin analogues against African trypanosomes” (Eur J Med Chem, 2017).
# The source made the active and inactive calls. No cut-off for these calls is given here.
# Legend:
# Leishmania infantum = assay: Inhibition of Leishmania infantum recombinant trypanothione synthetase using GSH/spermididine as substrate assessed as residual activity by measuring phosphate release from ATP at 30 uM after 15 mins by Biomol Green reagent based assay relative to control
# [1] = test system: Trypanosoma brucei brucei; assay: Antitrypanosomal activity against Trypanosoma brucei brucei 427 bloodstream forms at 5 uM after 24 hrs by propidium iodide dye based flow cytometry; assay type: functional; conditions: for inhibition of growth at 5 µM: Trypanosoma brucei, 427, 24 h, read-out: GI
# Procedure, shortened: (§1)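 Bloodstream T. b. brucei 427 grown in HMI-9 with 10% FBS, penicillin/streptomycin, 37 °C, 5% CO2. Exponential-phase cells seeded at 5x10^5/mL; compounds added from DMSO stocks, 1% v/v DMSO final. […] Exposure 24 h, then diluted into PBS/1% glucose with 2 µg/mL PI and counted by flow cytometry. Viability given as % of DMSO-treated cell count.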
# [2] = test system: Trypanosoma brucei brucei; assay: Inhibition of Trypanosoma brucei brucei recombinant trypanothione synthetase using GSH/spermididine as substrate assessed as residual activity by measuring phosphate release from ATP at 30 uM after 15 mins by Biomol Green reagent based assay relative to control
# Trypanosoma cruzi = assay: Inhibition of Trypanosoma cruzi recombinant trypanothione synthetase using GSH/spermididine as substrate assessed as residual activity by measuring phosphate release from ATP at 30 uM after 15 mins by Biomol Green reagent based assay relative to control
# [3] = Selectivity index, ratio of EC50 for murine macrophage J774 cells to EC50 for Trypanosoma brucei brucei 427 bloodstream forms; assay type: toxicity; conditions: mouse; read-out: Ratio EC50
# [4] = test system: Trypanosoma brucei brucei; assay: Antitrypanosomal activity against Trypanosoma brucei brucei 427 bloodstream forms after 24 hrs by propidium iodide dye based flow cytometry; assay type: functional; conditions: Trypanosoma brucei, 427, 24 h; procedure, shortened: as §1
# [5] = test system: Trypanosoma brucei brucei; assay: Antitrypanosomal activity against Trypanosoma brucei brucei 427 bloodstream forms infected CHO-K1 cells expressing redox biosensor hGrx-roGFP2 assessed as induction of hGrx-roGFP2 oxidation at 1 mM after 1 hr by flow cytometric method; assay type: functional
# Procedure, shortened: (§2)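 Parasites induced with oxytetracycline for 24 h, then moved to 1x10^6/200 µL without inducer. Treated in triplicate for 1 h at 37 °C with 78–310 nM test compound, 1 mM menadione, 15 µM nifurtimox, 1 mM DTT or 1% DMSO. Half then given 1 mM DTT for 30 min more. PI at 2 µg/mL added; biosensor read at 488/530 nm in PI-negative cells only, as % reduction relative to DMSO.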
# [6] = test system: Trypanosoma brucei brucei; assay: (§3) Antitrypanosomal activity against Trypanosoma brucei brucei 427 bloodstream forms infected CHO-K1 cells expressing redox biosensor rxYFP assessed as induction of rxYFP oxidation at 1 mM preincubated for 1 hr followed by DTT addition measured after 30 mins by propidium iodide based flow cytometry relative to control; assay type: functional
# Procedure, shortened: (§4)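 CHO-K1 cells expressing rxYFP in DMEM with 10% FCS, given 400 µg/mL zeocin 48 h before the assay. Trypsinized cells seeded at 8x10^5/mL and treated in triplicate for 1 h at 37 °C with 1, 5 or 10 µM test compound, 1 mM menadione, H2O2 or DTT, or 1% DMSO. Some wells then given 1 mM DTT for 30 min. PI-negative cells analysed by flow cytometry (488/530 nm), as % reduction relative to DMSO.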
# [7] = test system: Trypanosoma brucei brucei; assay: Antitrypanosomal activity against Trypanosoma brucei brucei 427 bloodstream forms infected CHO-K1 cells expressing redox biosensor rxYFP assessed as induction of rxYFP oxidation at 1 mM after 1 hr by propidium iodide based flow cytometry relative to control; assay type: functional; procedure, shortened: as §4
# [8] = test system: Trypanosoma brucei brucei; assay: (§5) Antitrypanosomal activity against Trypanosoma brucei brucei 427 bloodstream forms infected CHO-K1 cells expressing redox biosensor hGrx-roGFP2 assessed as induction of hGrx-roGFP2 oxidation at 1 mM preincubated for 1 hr followed by DTT addition measured after 30 mins by flow cytometric method; assay type: functional; procedure, shortened: as §2
# [9] = test system: Trypanosoma brucei brucei; assay: (§6) Antitrypanosomal activity against Trypanosoma brucei brucei 427 bloodstream forms assessed as induction of membrane damage at 310 nM after 3 hrs by propidium iodide dye based flow cytometry relative to control; assay type: functional
# [10] = test system: Trypanosoma brucei brucei; assay: Antitrypanosomal activity against Trypanosoma brucei brucei 427 bloodstream forms infected CHO-K1 cells expressing redox biosensor hGrx-roGFP2 assessed as induction of hGrx-roGFP2 oxidation at 77.5 to 310 nM after 1 hr by flow cytometric method; assay type: functional; procedure, shortened: as §2
# [11] = test system: Trypanosoma brucei brucei; assay: Antitrypanosomal activity against Trypanosoma brucei brucei 427 bloodstream forms assessed as induction of membrane damage at 310 nM after 2 hrs by propidium iodide dye based flow cytometry relative to control; assay type: functional
# Procedure, shortened: (§7)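 Bloodstream strain 427 at 5x10^5/mL in triplicate, exposed to 310, 155 or 77.5 nM, 0.001% v/v Triton X-100, 15 µM nifurtimox or 1% v/v DMSO. Incubated 0.5, 1, 2 or 4 h, then diluted into PBS/1% glucose. PI added at 2 µg/mL just before flow cytometry. Result is % PI-positive cells, mean ± SD (n=3), with one-way ANOVA and Dunnett's test against DMSO.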
# [12] = test system: Trypanosoma brucei brucei; assay: Antitrypanosomal activity against Trypanosoma brucei brucei 427 bloodstream forms infected CHO-K1 cells expressing redox biosensor rxYFP assessed as induction of rxYFP oxidation at 1 to 10 uM after 1 hr by propidium iodide based flow cytometry relative to control; assay type: functional; procedure, shortened: as §4
# [13] = test system: Trypanosoma brucei brucei; assay: as §5, with “77.5 to 310 nM” for “1 mM”; assay type: functional; procedure, shortened: as §2
# [14] = test system: Trypanosoma brucei brucei; assay: Antitrypanosomal activity against Trypanosoma brucei brucei 427 bloodstream forms assessed as induction of membrane damage at 155 nM after 2 to 4 hrs by propidium iodide dye based flow cytometry; assay type: functional; procedure, shortened: as §7
# [15] = test system: Trypanosoma brucei brucei; assay: as §6, with “nM parasite preincubated with 125 to 500 uM DFO for 3 hrs followed by test compound addition measured” for “nM”; assay type: functional
# Procedure, shortened: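 Strain 427 at 1x10^6/mL in triplicate at 37 °C. Arm A: 0.31 µM test compound with 100 µM DFO or bipyridine for 2 h. Arm B: DFO at 125–500 µM for 3 h, then 0.31 µM test compound for a further 3 h. Membrane integrity read by PI staining and flow cytometry; mean ± SD (n=3).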
# [16] = test system: Trypanosoma brucei brucei; assay: Antitrypanosomal activity against Trypanosoma brucei brucei 427 bloodstream forms assessed as induction of membrane damage at 310 nM after 1 hr by propidium iodide dye based flow cytometry; assay type: functional; procedure, shortened: as §7
# [17] = test system: Trypanosoma brucei brucei; assay: Antitrypanosomal activity against Trypanosoma brucei brucei 427 bloodstream forms assessed as increase in intracellular free iron level at 3.1 uM co-incubated with bipyridine for 1 hr by PhenGreen SK diacetate reagent based flow cytometry
# [18] = test system: Trypanosoma brucei brucei; assay: Antitrypanosomal activity against Trypanosoma brucei brucei 427 bloodstream forms assessed as membrane damage in presence of bipyridine at 0.31 uM after 2 hr by propidium iodide staining-based flow cytometry
# [19] = test system: Trypanosoma brucei brucei; assay: Antitrypanosomal activity against Trypanosoma brucei brucei 427 bloodstream forms assessed as increase in intracellular free iron level at 3.1 uM co-incubated with DFO after 1 hr by PhenGreen SK diacetate reagent based flow cytometry; assay type: functional, cell-based
# Procedure, shortened: (§8)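 Strain 427 at 2x10^6/mL in triplicate with 3.1 µM test compound, with or without 10 or 100 µM deferoxamine or bipyridine; 1% DMSO control. After 40 min at 37 °C/5% CO2, PhenGreen SK diacetate added at 10 µM for 20 min more. Cells diluted in PBS/1% glucose and probe fluorescence (ex 488 nm) read by flow cytometry; mean ± SD (n=3).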
# [20] = test system: Trypanosoma brucei brucei; assay: Antitrypanosomal activity against Trypanosoma brucei brucei 427 bloodstream forms assessed as induction of mitochondrial damage at 0.31 uM preincubated for 30 mins followed by addition of Mitotracker red CM-H2XRos further incubated for 30 mins and measured by epifluorescence microscopy; assay type: functional
# Procedure, shortened: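 Strain 427 at 1x10^6/mL treated with 0.31 µM test compound for 30 min. MitoTracker Red CM-H2XRos then added at 250 nM for 30 min more. Cells centrifuged, PBS-washed, fixed in 4% paraformaldehyde for 18 min, mounted with DAPI. Mitochondrial morphology and staining intensity compared with 1% DMSO-treated cells by fluorescence microscopy.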
# [21] = test system: Trypanosoma brucei brucei; assay: Antitrypanosomal activity against Trypanosoma brucei brucei 427 bloodstream forms assessed as induction of membrane damage at 77.5 to 310 nM by propidium iodide dye based flow cytometry; assay type: functional; conditions: TDE = time-dependent effect; procedure, shortened: as §7
# [22] = test system: Trypanosoma brucei brucei; assay: as §3, with “10 uM” for “1 mM”; assay type: functional; procedure, shortened: as §4
# [23] = test system: Trypanosoma brucei brucei; assay: Antitrypanosomal activity against Trypanosoma brucei brucei 427 bloodstream forms assessed as increase in intracellular free iron level at 3.1 uM after 1 hr by PhenGreen SK diacetate reagent based flow cytometry; assay type: functional; procedure, shortened: as §8
# [24] = test system: Trypanosoma brucei brucei; assay: Antitrypanosomal activity against Trypanosoma brucei brucei 427 bloodstream forms assessed as decrease in parasite levels with discrete lysosomal signal at 0.31 uM preincubated for 30 mins followed by addition of Lysotracker red DND-99 further incubated for 30 mins and measured by epifluorescence microscopy relative to control; assay type: functional
# [25] = test system: Trypanosoma brucei brucei; assay: Antitrypanosomal activity against Trypanosoma brucei brucei 427 bloodstream forms assessed as induction of membrane damage at 310 nM after 2 to 4 hrs by propidium iodide dye based flow cytometry; assay type: functional; procedure, shortened: as §7
# [26] = test system: Trypanosoma brucei brucei; assay: Antitrypanosomal activity against Trypanosoma brucei brucei 427 bloodstream forms at 30 uM after 24 hrs by propidium iodide dye based flow cytometry; assay type: functional; procedure, shortened: as §1
Compound,Activity (Leishmania infantum),Activity [2],Activity (Trypanosoma cruzi),selectivity ratio [3],EC50 [4],other results
CC(C)(C)OC(=O)Nc1nc(C(=O)Nc2nc(C(=O)O)cs2)cs1,89.9%,100%,105%,,,inhibition of growth at 5 µM [1]: 10.8%
CCOC(=O)c1csc(NC(=O)c2csc(N)n2)n1,89.5%,111%,97.5%,,,inhibition of growth at 5 µM [1]: 25.6%
CCOC(=O)c1csc(NC(=O)c2csc(NC(=O)OC(C)(C)C)n2)n1,102%,111%,96.4%,3.5,13.7 µM,
Cc1nc(C(=O)Nc2nc(C(=O)O)cs2)cs1,102%,96.6%,104%,,,inhibition of growth at 5 µM [1]: 8.1%
CCOC(=O)c1csc(NC(=O)c2csc(NC(=O)c3csc(NC(C)=O)n3)n2)n1,105%,93.7%,96.3%,29.1,5.4 µM,
O[C@H](CS)[C@H](O)CS,,,,,,Activity [5]: inactive
CC1=CC(=O)c2ccccc2C1=O [MENADIONE],,,,,,Activity [5]: 21%; Activity [6]: inactive; Activity [7]: 70%; Activity [8]: inactive
CCOC(=O)c1csc(NC(=O)c2csc(NC(=O)c3csc(NC(=O)OC(C)(C)C)n3)n2)n1,106%,120%,126%,16.5,0.31 µM,Activity [9]: 80%; Activity [10]: 10%; Activity [11]: 87%; Activity [12]: 10%; Activity [13]: inactive; Activity [14]: Active; Activity [15]: 40 - 67%; Activity [16]: 10%; Activity [17]: inactive; Activity [18]: 47%; Activity [19]: inactive; Activity [20]: inactive; Activity [21]: Tde; Activity [22]: inactive; Activity [23]: 50%; fold change (FC) [24]: >3; Activity [25]: 80 - 90%
CCOC(=O)c1csc(NC(=O)c2csc(NC(C)=O)n2)n1,82.8%,102%,98.1%,7.4,9.6 µM,
CCOC(=O)c1csc(NC(=O)c2csc(NC(=O)c3csc(C)n3)n2)n1,110%,112%,102%,10.5,5 µM,
OO [HYDROGEN PEROXIDE],,,,,,Activity [6]: inactive; Activity [7]: 25%
CCOC(=O)c1csc(NC(=O)c2csc(C)n2)n1,98.5%,95.2%,99.7%,,,growth inhibition (GI) [1]: inactive
CC1CS(=O)(=O)CCN1/N=C/c1ccc([N+](=O)[O-])o1 (stereo not drawn) [NIFURTIMOX],,,,10,15 µM,
CC(=O)Nc1nc(C(=O)Nc2nc(C(=O)Nc3nc(C(=O)O)cs3)cs2)cs1,83.6%,103%,102%,,,growth inhibition (GI) [1]: inactive; Activity [26]: inactive
O=c1[nH]c2cc3no[n+]([O-])c3cc2[nH]1,,,64.9%,,,
CCOC(=O)c1csc(NC(=O)c2csc(NC(=O)c3csc(N)n3)n2)n1,99.8%,100%,96.2%,19.6,5.5 µM,
CC(=O)Nc1nc(C(=O)Nc2nc(C(=O)O)cs2)cs1,102%,108%,99%,,,inhibition of growth at 5 µM [1]: 20%
CC(C)(C)OC(=O)Nc1nc(C(=O)Nc2nc(C(=O)Nc3nc(C(=O)O)cs3)cs2)cs1,116%,112%,112%,,,inhibition of growth at 5 µM [1]: 22.7%
CNCCNC(=O)CN1C(=O)Cc2c([nH]c3ccc(Br)cc23)-c2ccc(Cl)cc21,57.1%,49.4%,,,,
